The values that follow come from PMC7686626 (The Journal of International Medical Research, 2020).

Structures are written as SMILES.

A short description of series [1]: Short-term stability of stock solutions at room temperature. Format: physicochemical. To be noted: stock solution in methanol, room temperature for 6 hours. In outline: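 Stock solutions (2.0 mg·mL−1 in methanol) of each analyte and the taxol internal standard were held 6 hours at room temperature and then assayed by the validated HPLC–MS/MS method. A deviation within ±15% was taken as stable.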

The nature of series [2]: Pharmacokinetics study in rats after oral administration of HQCF extract. Format: in vivo, rat. Particulars: for AUC(0-inf) / AUC(0-t) / Cmax / Tmax / half-life: male, Sprague-Dawley, rat, plasma, po, 1526.5 mg/kg; for shape of the plasma concentration–time curve: rats, after HQCF extract administration. Summed up: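 Male Sprague–Dawley rats (200 ± 20 g), acclimatised 7 days, fasted 12 h; n = 6 given extract water solution (0.2 g·mL−1) by gavage. Blood (~250 µL) from ophthalmic vein at 0–24 h; plasma spun at 16,060 × g, 10 min, 4°C. Plasma protein-precipitated with taxol internal standard; C18 gradient HPLC–ESI-MS/MS in SRM mode. Non-compartmental analysis; mean ± SD.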

The nature of series [3]: Stability of QC samples of the analytes in rat plasma. To be noted: storage conditions of Table 5. It counts as in vitro ADME. In outline: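 Rat plasma QC samples at low, middle and high levels (n = 6 each) were held 4 h at room temperature, 24 h at 4°C, three freeze/thaw cycles (−80°C to room temperature) or 45 days at −80°C. Samples were protein-precipitated with taxol internal standard and run by HPLC–MS/MS SRM. A deviation within ±15% was taken as stable.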

As a reminder, the AUC(0-inf) is total exposure, with the tail of the curve extrapolated. A lower AUC(0-inf) goes with less exposure. Broadly, the AUC(0-t) is the area under the concentration-time curve up to a stated or last time point. A lower AUC(0-t) goes with low exposure. Usually Cmax stands for the maximum level reached in the sampled fluid or tissue. What is called Tmax is the time at which the peak concentration occurs. As usually defined, the half-life is how long it takes for the measured level to halve. A low value points to rapid decline. For `COc1ccc(-c2coc3cc(O)ccc3c2=O)cc1O` [CA, calycosin], the “Stock solution stability, accuracy” value in series [1] came out at 90.2%. Moreover, in series [2], the AUC(0-inf) was determined as 1830 ± 416 ng·h/mL, the AUC(0-t) is 1680 ± 342 ng·h/mL, the Cmax was 247 ± 32.3 ng/mL and the Tmax came out at 1.5 ± 0.4 h. Also, in series [2], the half-life is 6.28 ± 2.5 h and the “shape of the plasma concentration–time curve” value is listed as “double-peak absorption phases”. Also, the “Degradation in rat plasma under different experimental conditions” value in series [3] is recorded as “no significant degradation”.
For the molecule `CC(=O)O[C@H]1C(=O)[C@@]2(C)[C@H]([C@H](OC(=O)c3ccccc3)[C@]3(O)C[C@H](OC(=O)[C@H](O)[C@@H](NC(=O)c4ccccc4)c4ccccc4)C(C)=C1C3(C)C)[C@]1(OC(C)=O)CO[C@@H]1C[C@@H]2O` [IS, Taxol, reference compound], in series [1], the “Stock solution stability, accuracy” value worked out at 102.4%.
As for `C[C@@]12C[C@@]3(O)O[C@@H](O1)[C@]1(COC(=O)c4ccccc4)[C@H]3C[C@@]12O[C@@H]1O[C@H](CO)[C@@H](O)[C@H](O)[C@H]1O` [PA, paeoniflorin], the “Stock solution stability, accuracy” value in series [1] is 105.4%. In addition, in series [2], the AUC(0-inf) is 762 ± 281 ng·h/mL, the AUC(0-t) came out at 410 ± 92.3 ng·h/mL, the Cmax came to 117 ± 31.5 ng/mL and the Tmax was found to be 1.2 ± 0.6 h. In addition, in series [2], the half-life is 6.94 ± 2.8 h and the “shape of the plasma concentration–time curve” value is recorded as “double-peak absorption phases”. Further, the “Degradation in rat plasma under different experimental conditions” value in series [3] is recorded as “no significant degradation”.
